These results are taken from ChEMBL document CHEMBL4118244, “Design, synthesis and biological evaluation of benzofuran appended benzothiazepine derivatives as inhibitors of butyrylcholinesterase and antimicrobial agents” (Bioorg Med Chem, 2018).

The subject of assay [1] is Staphylococcus aureus. Put plainly: Antibacterial activity against Staphylococcus aureus ATCC 29737 assessed as diameter of inhibition zone at 200 ug per disc after 24 hrs by agar disc diffusion method. The assay is classed as functional. The conditions noted are these: ATCC 29737, 24 h, read-out: DIZ. The essentials:
(§1)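 Agar disc diffusion. Compounds at 20 mg mL⁻¹ in DMSO, filter-sterilised. 100 µL of 10⁸ CFU mL⁻¹ bacteria spread on nutrient agar. 6 mm discs carried 10 µl (200 µg per disc), with DMSO discs as negative control. Incubation 24 h at 37 °C. Read-out is inhibition zone diameter, mean of 3 repeats (±1 mm).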
For orientation: In agar diffusion tests the substance spreads into inoculated agar from a disc or well.

Assay [2] deals with Staphylococcus aureus. The experiment in a line: Antibacterial activity against Staphylococcus aureus ATCC 29737. It is filed as functional.
For a further assay, the target named is Cholinesterase (Equus caballus, UniProt P81908). The experiment in a line: Inhibition of equine serum BChE using butyrylthiocholine iodide as substrate pretreated for 15 mins followed by substrate addition measured for 6 mins by Ellman's method. To be noted: read-out: IC50. In short, it runs like this: (§2)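 Ellman spectrophotometric assay in 0.1 M phosphate buffer pH 8.0 with DTNB, 25 °C. AChE (electric eel, Type V-S) or BChE was preincubated 15 min with compound before adding acetylthiocholine iodide or butyrylthiocholine iodide, respectively. Absorbance change at 412 nm was read for 6 min. Five concentrations were tested in triplicate, corrected by a nonenzymatic blank, with a no-inhibitor reference.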
Sequence of Cholinesterase (P81908 whole entry): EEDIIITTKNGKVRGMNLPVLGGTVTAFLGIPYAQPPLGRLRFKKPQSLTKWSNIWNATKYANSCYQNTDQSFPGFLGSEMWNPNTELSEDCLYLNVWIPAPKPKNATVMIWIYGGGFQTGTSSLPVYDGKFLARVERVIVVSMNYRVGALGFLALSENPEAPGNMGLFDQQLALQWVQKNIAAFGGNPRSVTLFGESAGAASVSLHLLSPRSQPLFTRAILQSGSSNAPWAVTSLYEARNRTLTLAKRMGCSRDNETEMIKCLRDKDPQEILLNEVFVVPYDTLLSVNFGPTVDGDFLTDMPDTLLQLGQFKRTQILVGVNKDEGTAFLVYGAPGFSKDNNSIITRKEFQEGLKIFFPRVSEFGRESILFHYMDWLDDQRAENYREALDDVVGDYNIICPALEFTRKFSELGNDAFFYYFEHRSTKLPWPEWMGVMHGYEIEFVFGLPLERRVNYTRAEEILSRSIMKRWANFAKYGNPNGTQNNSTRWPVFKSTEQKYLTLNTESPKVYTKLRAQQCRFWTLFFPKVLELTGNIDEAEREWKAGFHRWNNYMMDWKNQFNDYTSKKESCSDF
A general note: DTNB colorimetry detects thiols as they appear.

The target in assay [3] is Acetylcholinesterase (Electrophorus electricus) (UniProt O42275). The experiment in a line: Inhibition of electric eel AChE using acetylthiocholine iodide as substrate pretreated for 15 mins followed by substrate addition measured for 6 mins by Ellman's method. The essentials: as §2
Sequence of Acetylcholinesterase (Electrophorus electricus) (O42275 24-633 limits assumed): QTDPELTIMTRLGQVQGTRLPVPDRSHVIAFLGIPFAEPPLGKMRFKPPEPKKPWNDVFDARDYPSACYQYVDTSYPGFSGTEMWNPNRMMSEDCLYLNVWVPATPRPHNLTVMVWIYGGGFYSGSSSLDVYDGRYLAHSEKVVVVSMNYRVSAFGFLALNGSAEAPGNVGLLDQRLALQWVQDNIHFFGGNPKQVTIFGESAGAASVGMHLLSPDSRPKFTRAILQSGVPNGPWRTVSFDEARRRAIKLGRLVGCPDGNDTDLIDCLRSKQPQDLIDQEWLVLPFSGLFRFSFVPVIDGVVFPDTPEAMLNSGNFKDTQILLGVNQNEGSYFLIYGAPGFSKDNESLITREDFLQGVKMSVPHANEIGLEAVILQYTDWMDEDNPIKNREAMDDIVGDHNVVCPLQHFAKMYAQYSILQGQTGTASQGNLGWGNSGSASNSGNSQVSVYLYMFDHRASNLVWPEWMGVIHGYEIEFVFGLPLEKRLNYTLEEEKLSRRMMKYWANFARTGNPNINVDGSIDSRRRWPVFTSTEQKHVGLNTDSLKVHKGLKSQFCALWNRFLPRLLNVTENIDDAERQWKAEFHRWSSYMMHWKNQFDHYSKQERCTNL
For assay [4], the system named is Aspergillus niger. Put plainly: Antifungal activity against Aspergillus niger ATCC 16404 assessed as diameter of inhibition zone at 200 ug per disc after 72 hrs by agar disc diffusion method. It is filed as functional. In short, it runs like this:
(§3)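 Agar disc diffusion against mold. Compounds at 20 mg mL⁻¹ in DMSO, filter-sterilised. 6 mm discs carried 10 µl (200 µg per disc), with DMSO discs as negative control. Incubation 72 h at 30 °C. Read-out is growth inhibition zone diameter, mean of 3 repeats (±1 mm).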

Assay [5] concerns Aspergillus brasiliensis. Put plainly: Antifungal activity against Aspergillus brasiliensis PTCC 5011 assessed as diameter of inhibition zone at 200 ug per disc after 72 hrs by agar disc diffusion method. The assay is classed as functional. The essentials:
as §3

For assay [6], the system named is Candida albicans. Put plainly: Antifungal activity against Candida albicans ATCC 10231. It is filed as functional.
The subject of assay [7] is Bacillus spizizenii. Put plainly: Antibacterial activity against Bacillus subtilis ATCC 6633. The assay is classed as functional.
The test system of assay [8] is Aspergillus brasiliensis. The experiment in a line: Antifungal activity against Aspergillus brasiliensis PTCC 5011. The assay is classed as functional.
Assay [9] relates to Candida albicans. Put plainly: Antifungal activity against Candida albicans ATCC 10231 assessed as diameter of inhibition zone at 200 ug per disc after 48 hrs by agar disc diffusion method. The assay is classed as functional. The conditions noted are these: ATCC 10231, 48 h, read-out: DIZ. In short, it runs like this: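 Yeast tested by agar disc diffusion. Compounds at 20 mg mL⁻¹ in DMSO, filter-sterilised. 6 mm discs carried 10 µl (200 µg per disc), with DMSO discs as negative control. Incubation 48 h at 30 °C. Zone diameter was averaged over 3 repeats (±1 mm).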

In assay [10] the test system is Aspergillus niger. The experiment in a line: Antifungal activity against Aspergillus niger ATCC 16404. It is filed as functional.
Assay [11] deals with Staphylococcus epidermidis. Put plainly: Antibacterial activity against Staphylococcus epidermidis ATCC 12228. It is filed as functional.
Assay [12] deals with Bacillus spizizenii. The experiment in a line: Antibacterial activity against Bacillus subtilis ATCC 6633 assessed as diameter of inhibition zone at 200 ug per disc after 24 hrs by agar disc diffusion method. The assay is classed as functional. In short, it runs like this: as §1
Assay [13] concerns Staphylococcus epidermidis. The experiment in a line: Antibacterial activity against Staphylococcus epidermidis ATCC 12228 assessed as diameter of inhibition zone at 200 ug per disc after 24 hrs by agar disc diffusion method. The assay is classed as functional. The essentials: as §1
The subject of assay [14] is Klebsiella pneumoniae. The experiment in a line: Antibacterial activity against Klebsiella pneumoniae ATCC 10031. The assay is classed as functional.
The subject of a further assay is Salmonella paratyphi. Put plainly: Antibacterial activity against Salmonella paratyphi A serotype ATCC 5702 assessed as diameter of inhibition zone at 200 ug per disc after 24 hrs by agar disc diffusion method. The conditions noted are these: Salmonella enterica subsp. enterica serovar Paratyphi A. The assay is classed as functional. In short, it runs like this: as §1

In the next assay the test system is Proteus vulgaris. Put plainly: Antibacterial activity against Proteus vulgaris PTCC 1182 assessed as diameter of inhibition zone at 200 ug per disc after 24 hrs by agar disc diffusion method. It is filed as functional. In short, it runs like this: as §1
The subject of another assay is Pseudomonas aeruginosa. The experiment in a line: Antibacterial activity against Pseudomonas aeruginosa ATCC 27853. The assay is classed as functional.
Assay [15] relates to Klebsiella pneumoniae. Put plainly: Antibacterial activity against Klebsiella pneumoniae ATCC 10031 assessed as diameter of inhibition zone at 200 ug per disc after 24 hrs by agar disc diffusion method. The assay is classed as functional. The essentials:
as §1

In a further assay the test system is Shigella dysenteriae. The experiment in a line: Antibacterial activity against Shigella dysenteriae PTCC 1188 assessed as diameter of inhibition zone at 200 ug per disc after 24 hrs by agar disc diffusion method. The assay is classed as functional. In short, it runs like this:
as §1

Converted amounts (≈) assume the structure as drawn. The source made the active and inactive calls. The calls are words filed in the database; no cut-off is given here.

Usually MIC stands for the lowest concentration found to suppress growth. A word on the IC50: it is the concentration that gives 50% inhibition. For `c1ccc2c(c1)N=C(c1cc3ccccc3o1)CC(c1cccc3ccccc13)S2` (stereo not drawn), the zone of inhibition at 200 µg/disc with Staphylococcus aureus [1] was 10 mm; with Aspergillus niger [4] (ATCC 16404, 72 h, read-out: DIZ), less than 6 mm; in the assay with Aspergillus brasiliensis [5] (PTCC 5011, 72 h, read-out: DIZ), less than 6 mm; with Candida albicans [9] it was 14 mm; in the assay with Bacillus spizizenii [12] (ATCC 6633, 24 h, read-out: DIZ) it was less than 6 mm; in assay [13] (ATCC 12228, 24 h, read-out: DIZ), 9 mm. Besides, the MIC in the assay on Staphylococcus aureus [2] was determined as 5 µg/mL (≈ 12.3 µM); in the assay with Candida albicans [6], 25 µg/mL (≈ 61.6 µM); in [11] it was 5 µg/mL (≈ 12.3 µM). Besides, the IC50 at Cholinesterase is 63 µM. The inhibition entry in [3] is “inactive”. Besides, the MIC entry in the assay on Bacillus spizizenii [7], with Aspergillus brasiliensis [8] and with Aspergillus niger [10] was “inactive” each time.

`Oc1ccc(C2CC(c3cc4cc(Br)ccc4o3)=Nc3ccccc3S2)cc1` (stereo not drawn): the IC50 on Cholinesterase was found to be 6.5 µM. Further, the inhibition entry in assay [3] is “inactive”.

For `Brc1ccc2oc(C3=Nc4ccccc4SC(c4ccccc4)C3)cc2c1` (stereo not drawn), the IC50 at Cholinesterase stood at 8.5 µM. Moreover, the inhibition entry in assay [3] was “inactive”.

As for GENTAMICIN, in the assay with Klebsiella pneumoniae [14], the MIC is 0.25 µg/mL. Besides, the inhibition zone (IZ) in the assay on Salmonella paratyphi is 21 mm; in the assay on Proteus vulgaris, 23 mm; in the assay on Klebsiella pneumoniae [15], 22 mm; in the assay with Bacillus spizizenii [12], 21 mm; in assay [13], 35 mm; in the assay with Shigella dysenteriae, 18 mm. Further, the MIC entry with Pseudomonas aeruginosa is “inactive”.

On to `Cc1ccc(C2CC(c3cc4cc(Br)ccc4o3)=Nc3ccccc3S2)cc1` (stereo not drawn), for which the IC50 at Cholinesterase is 8.5 µM. The inhibition result in assay [3] is “inactive”.

Regarding `COc1cccc(C2CC(c3cc4cc(Br)ccc4o3)=Nc3ccccc3S2)c1` (stereo not drawn), the IC50 on Cholinesterase was determined as 1 µM. Also, the inhibition entry in assay [3] was “inactive”.

Regarding `COc1cccc2cc(C3=Nc4ccccc4SC(c4ccccc4)C3)oc12` (stereo not drawn), the IC50 at Cholinesterase turned out to be 2.5 µM. Also, the inhibition entry in assay [3] was “inactive”.

For the molecule `COc1ccc(C2CC(c3cc4cc(Br)ccc4o3)=Nc3ccccc3S2)cc1` (stereo not drawn), the IC50 on Cholinesterase worked out at 1 µM. Further, the inhibition result in [3] was “inactive”.

Regarding `c1ccc2c(c1)N=C(c1cc3ccccc3o1)CC(c1c[nH]c3ccccc13)S2` (stereo not drawn), the IC50 on Cholinesterase came out at 60 µM. Further, in assay [3], the inhibition entry was “inactive”.

`Oc1ccc(C2CC(c3cc4ccccc4o3)=Nc3ccccc3S2)cc1` (stereo not drawn): the half-inhibitory concentration (IC50) at Cholinesterase is 14 µM. Moreover, the inhibition result in assay [3] is “inactive”.

For the molecule NYSTATIN, the inhibition zone (IZ) came out at 27 mm in the assay with Aspergillus niger [4] and 23 mm with Aspergillus brasiliensis [5]. The MIC amounted to 0.125 µg/mL in the assay on Candida albicans [6], 0.5 µg/mL with Aspergillus brasiliensis [8] and 0.25 µg/mL with Aspergillus niger [10].
